This sample holds only a part of the variants without activity.
B1: tRNA (parent)
chain: GUUCCGUUGGCGUAAUGGUAACGCGUCUCCCUCCUAAGGAGAAGACUGCGGGUUCGAGUCCCGUACGGAACG

Variants of: B1
Assay: yeast fitness relative to wild type (ratio to wild type); higher = fitter; tRNA-Arg(CCU), competitive growth, 37 C, YPD
Outline: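 Changes in genotype frequencies gave Darwinian fitness relative to wild type. Frequencies were read by 100-nucleotide paired-end sequencing of gene amplicons before and after pooled Saccharomyces cerevisiae strains, carrying tRNA-Arg(CCU) gene variants at the native locus, were competed in YPD at 37°C for 24 hours in six replicates. A genotype was kept only with ≥ 100 starting reads, and estimates < 0.5 were set to 0.5.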

| Variant | yeast fitness |
| --- | --- |
| C24A C27A U28A G67U | ≤ 0.5 |
| C22U C34U G39A G44A G58C A65C | ≤ 0.5 |
| G23A C30U U35C C62A | ≤ 0.5 |
| C24A C60U C61G G67A | 0.614 |
| G23C A37G A69C | 0.548 |
| C24A U59G C62U | ≤ 0.5 |
| C24G C55G C62U | ≤ 0.5 |
| C22U C31U A45U C55U A70U | ≤ 0.5 |
| C24A G52A | 0.752 |
| C24A A42C U64C | ≤ 0.5 |
| G23A G25A C31U | 0.652 |
| C22U C46U G50C C55U A57U C62G A70U | ≤ 0.5 |
| C24U A65C | 0.739 |
| C24U C34G U35G G38A A45C | 0.646 |
| C24A C60U | 0.543 |
| C22U C60G | 0.688 |
| C24A A42G G63A U64A | ≤ 0.5 |
| C24U C29U C49G | ≤ 0.5 |
| C24G C27G C62A | 0.622 |
| C24A A70U | 0.596 |
| G23A A36U G39C G68A | ≤ 0.5 |

| Variant | yeast fitness |
| --- | --- |
| G23C A42C A43C | 0.575 |
| C24U A42C | 0.994 |
| C22U G51A | 0.804 |
| C24G A43G U47A U53A | ≤ 0.5 |
| G23U U32A U53A C55G | ≤ 0.5 |
| G23C C30G G39C | 0.501 |
| C24U C33U C34G A40U G67A | 0.541 |
| G23C C30A U64C | ≤ 0.5 |
| G23C C29G A43U G50A A65C | 0.542 |
| G23A C31U A57U | ≤ 0.5 |
| C24A U59A C61U | 0.567 |
| G23C U28G A42C G52C | ≤ 0.5 |
| C24U A45C A69C | 0.619 |
| C24A A43C A69U | ≤ 0.5 |
| G23C A36C | ≤ 0.5 |
| G23C A36G | 0.625 |
| C24G A40G A42G | 0.54 |
| C24G G48A | 0.588 |
| C22U U47A A70G | 0.536 |
| G23U A43U C55G | ≤ 0.5 |
| C24A G48A U53G G63C | ≤ 0.5 |

| Variant | yeast fitness |
| --- | --- |
| G23A A42U C61A | ≤ 0.5 |
| C24A C27U A40U A57C | 0.512 |
| C24G C49G G67A A69C | 0.521 |
| G23A A40G A45C | ≤ 0.5 |
| C24G C33A A70C | ≤ 0.5 |
| C24G U54G G63A | 0.553 |
| C24G C33G A36C A37C G41A A42C A65U | ≤ 0.5 |
| C24G C62U A65G | 0.558 |
| C22U C60U C61A | ≤ 0.5 |
| C24U A36C A43U C61U | ≤ 0.5 |
| C22U C33G G58C | 0.525 |
| G23C C27G A45G G52A | 0.57 |
| C22U G52C | 0.537 |
| G23C G50A | 0.726 |
| G23A C49A U59C C62U A65U A70C | 0.524 |
| G23C G68U | 0.64 |
| G23C G68A | 0.719 |
| C22U U59A C61G | 0.547 |
| G23C U53A A65U | ≤ 0.5 |
| C22U U28G A45G A65G | ≤ 0.5 |
| C24G G38A G44C | ≤ 0.5 |

| Variant | yeast fitness |
| --- | --- |
| C24A A40G C66U | ≤ 0.5 |
| C24A A45G A57U C62U | ≤ 0.5 |
| G23C C31G C60A A70U | 0.554 |
| G23C C49A U59C A69G | ≤ 0.5 |
| C24G A42C C55A U59A A70U | ≤ 0.5 |
| C24A C29U C30U | ≤ 0.5 |
| G23C A42U | 0.65 |
| G23C C27G C61U | ≤ 0.5 |
| G23A U28C U59C C60G | 0.649 |
| C24G C66G G68C | ≤ 0.5 |
| C24G A40U | 0.542 |
| G23C C34U U47A G58C G67U | 0.533 |
| C24G C30G C34G A70G | ≤ 0.5 |
| G23C A42G A69G A70C | ≤ 0.5 |
| C24U C30A A37G | 0.593 |
| C22U U59C | 0.778 |
| G23A C34U A43U G44C C60U | ≤ 0.5 |
| C24A A36C G52C C66U | 0.761 |
| C24G C30G C66U | ≤ 0.5 |
| C24G U59A | 0.552 |

Reference: the RNAGym collection of RNA variant scans (doi:10.1126/science.aae0568)
